Measured values from ChEMBL document CHEMBL3877303 (J Med Chem, 2017).
Activity calls are given as the source filed them. The calls are words filed in the database; no cut-off is given here.

Assays:
[1] = target: T1, Mast/stem cell growth factor receptor Kit (Homo sapiens, UniProt P10721); conditions: GISTT1, 1 uM
[2] = target: T1, Mast/stem cell growth factor receptor Kit; conditions: 1 uM
[3] = target: T1, Mast/stem cell growth factor receptor Kit; conditions: 1 uM; remark: listed apart in the source
[4] = tested on: Mast/stem cell growth factor receptor Kit (Homo sapiens), P10721 [N822K]; experiment: Inhibition of Tel-fused c-KIT N822K mutant (unknown origin) expressed in BAF3 cells assessed as growth inhibition measured after 72 hrs by CellTiter-Glo or CCK8 assay; format: cell-based
Chain of Mast/stem cell growth factor receptor Kit (Homo sapiens), P10721 [N822K] (P10721 whole entry N822K, the tested form may be a part): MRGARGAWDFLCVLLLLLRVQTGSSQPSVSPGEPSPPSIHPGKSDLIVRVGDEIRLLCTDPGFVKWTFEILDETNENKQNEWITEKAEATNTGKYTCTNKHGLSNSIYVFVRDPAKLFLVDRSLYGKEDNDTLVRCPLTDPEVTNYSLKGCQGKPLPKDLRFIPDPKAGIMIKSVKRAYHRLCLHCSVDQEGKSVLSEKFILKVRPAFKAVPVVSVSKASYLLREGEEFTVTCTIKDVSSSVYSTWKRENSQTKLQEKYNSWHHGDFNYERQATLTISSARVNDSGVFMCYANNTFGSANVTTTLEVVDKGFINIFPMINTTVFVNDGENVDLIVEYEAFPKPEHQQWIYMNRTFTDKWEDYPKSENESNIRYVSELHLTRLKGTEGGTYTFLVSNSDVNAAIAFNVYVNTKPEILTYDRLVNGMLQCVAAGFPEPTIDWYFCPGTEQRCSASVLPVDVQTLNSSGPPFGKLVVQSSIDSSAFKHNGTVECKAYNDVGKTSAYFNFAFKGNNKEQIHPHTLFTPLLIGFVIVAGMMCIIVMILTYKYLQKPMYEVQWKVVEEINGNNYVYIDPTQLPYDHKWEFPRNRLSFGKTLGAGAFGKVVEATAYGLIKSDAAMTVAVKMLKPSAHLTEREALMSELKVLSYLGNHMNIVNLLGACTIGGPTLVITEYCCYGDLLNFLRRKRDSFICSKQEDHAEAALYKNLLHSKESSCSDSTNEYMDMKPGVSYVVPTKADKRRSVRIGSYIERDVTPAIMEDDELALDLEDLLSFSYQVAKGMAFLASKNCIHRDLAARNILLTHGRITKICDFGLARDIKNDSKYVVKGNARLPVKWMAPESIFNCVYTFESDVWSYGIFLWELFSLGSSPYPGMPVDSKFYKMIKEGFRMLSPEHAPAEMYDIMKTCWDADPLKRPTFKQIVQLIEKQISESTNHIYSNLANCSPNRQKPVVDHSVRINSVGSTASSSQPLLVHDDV
Procedure, shortened: (§1)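 BaF3 lines were made by retroviral transduction with kinase-fusion MSCV vectors packaged in HEK293T cells. Cells were selected with puromycin for 48 h, then selected again without IL-3 so growth depends on the introduced kinase. […] They were seeded at 1 to 2.5×10^4 cells/mL with compound dilutions and incubated 72 h. Viability was read by CellTiter-Glo luminescence or CCK-8 absorbance (450/655 nm), normalized to DMSO control; GI50 was curve-fitted from triplicate tests.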

[5] = Anticancer activity against human K562 cells xenografted in nu/nu mouse assessed as tumor weight at 50 mg/kg administered via oral gavage measured after 28 days (reference value: 6.75 g); format: functional
Procedure, shortened: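 Female nu/nu mice received ten million K562 cells subcutaneously in the right flank, in PBS mixed 1:1 with Matrigel. Daily oral gavage began at 200-400 mm³ tumor size, with 4 or 5 mice per group. Dosing was 25, 50 or 100 mg/kg/d or vehicle (0.5% methylcellulose/0.4% Tween80) for 28 days. Body weight and tumor size were normalized to initial values, and final tumor weight was recorded. Data are mean ± SEM.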

[6] = Cmax in Sprague-Dawley rat at 10 mg/kg, po; format: ADME, organism-based; parameters: dose 10 mg/kg, route oral; conditions: in vivo
Procedure, shortened: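 Male Sprague-Dawley rats aged six to eight weeks were fasted overnight and then dosed iv or orally. Blood (~0.2 mL) was drawn from the jugular vein into heparin and kept on ice. Sampling was at 1 min to 8 h for iv and 5 min to 24 h for oral. Plasma was separated by centrifugation at 2-8 °C and stored at -80 °C until analysis.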

[7] = tested on: Mast/stem cell growth factor receptor Kit (Homo sapiens), P10721 [V559D,V654A]; experiment: Inhibition of Tel-fused c-KIT V559D/V654A double mutant (unknown origin) expressed in BAF3 cells assessed as growth inhibition measured after 72 hrs by CellTiter-Glo or CCK8 assay; format: cell-based
Chain of Mast/stem cell growth factor receptor Kit (Homo sapiens), P10721 [V559D,V654A] (P10721 whole entry V559D/V654A, the tested form may be a part): as the sequence (P10721 whole entry N822K, the tested form may be a part) above, with V559D, V654A, K822N counted along it
Procedure, shortened: as §1

[8] = target: T2, BCR/ABL p210 fusion protein (Homo sapiens, UniProt A1Z199); experiment: Inhibition of BCR/ABL p210 fusion protein mediated signaling pathways assessed as reduction in ERK phosphorylation at T202/Y204 in human MEG01 cells at 0.01 to 3 uM measured after 2 hrs by immunoblotting; format: cell-based; conditions: MEG-01
T2 sequence (A1Z199 1-97): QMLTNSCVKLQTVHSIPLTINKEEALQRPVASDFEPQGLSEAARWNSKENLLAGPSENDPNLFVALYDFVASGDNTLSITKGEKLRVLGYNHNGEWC
Procedure, shortened: (§2)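 After an ice-cold PBS wash, cells were lysed in RIPA buffer (50 mM Tris pH 8.0) with protease and phosphatase inhibitors, and protein was quantified by BCA. Lysates were run on SDS-PAGE, transferred to PVDF and blocked in 5% milk/TBST. Phospho- and total proteins were probed by immunoblot with ECL detection; β-actin served as loading control.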

[9] = Anticancer activity against human GISTT1 cells xenografted in nu/nu mouse assessed as tumor growth inhibition at 100 mg/kg, po administered daily via oral gavage measured 21 days post compound treatment relative to vehicle-treated control; conditions: 504 h, read-out: GI
[10] = target: Platelet-derived growth factor receptor beta (Homo sapiens, UniProt P09619); experiment: Inhibition of recombinant His-tagged human PDGFR-beta cytoplasmic domain (558 to 1106 residues) expressed in baculovirus expression system measured after 1 hr by FRET based Z'Lyte assay
Chain of Platelet-derived growth factor receptor beta (P09619 whole entry, the tested form may be a part): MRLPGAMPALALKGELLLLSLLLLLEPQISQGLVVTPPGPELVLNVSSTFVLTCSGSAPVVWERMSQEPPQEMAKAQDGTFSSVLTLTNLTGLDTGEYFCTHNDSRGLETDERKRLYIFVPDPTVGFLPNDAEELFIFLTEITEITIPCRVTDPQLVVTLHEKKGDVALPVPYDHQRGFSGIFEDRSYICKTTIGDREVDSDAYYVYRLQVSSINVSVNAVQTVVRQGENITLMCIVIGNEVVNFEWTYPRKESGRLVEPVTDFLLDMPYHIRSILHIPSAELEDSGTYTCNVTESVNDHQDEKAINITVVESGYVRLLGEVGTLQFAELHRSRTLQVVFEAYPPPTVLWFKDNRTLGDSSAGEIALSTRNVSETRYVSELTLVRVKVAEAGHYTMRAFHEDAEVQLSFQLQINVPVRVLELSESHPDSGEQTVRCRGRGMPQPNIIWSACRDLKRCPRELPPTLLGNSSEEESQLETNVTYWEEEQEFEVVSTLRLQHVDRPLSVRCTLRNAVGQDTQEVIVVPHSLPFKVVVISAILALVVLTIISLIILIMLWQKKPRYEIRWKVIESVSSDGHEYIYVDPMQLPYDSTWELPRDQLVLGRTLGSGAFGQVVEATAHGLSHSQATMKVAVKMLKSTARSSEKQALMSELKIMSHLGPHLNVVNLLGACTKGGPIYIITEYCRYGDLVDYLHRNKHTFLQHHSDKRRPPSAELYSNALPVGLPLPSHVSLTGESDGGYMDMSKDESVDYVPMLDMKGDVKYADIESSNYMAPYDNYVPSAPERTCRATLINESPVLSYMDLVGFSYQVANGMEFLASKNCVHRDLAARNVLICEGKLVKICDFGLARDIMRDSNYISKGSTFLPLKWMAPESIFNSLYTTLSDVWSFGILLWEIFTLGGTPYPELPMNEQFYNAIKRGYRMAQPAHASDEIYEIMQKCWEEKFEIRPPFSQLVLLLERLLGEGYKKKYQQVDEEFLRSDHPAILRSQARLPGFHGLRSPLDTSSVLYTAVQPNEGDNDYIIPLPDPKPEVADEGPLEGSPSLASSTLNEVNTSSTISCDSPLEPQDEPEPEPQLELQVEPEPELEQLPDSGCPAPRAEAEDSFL
Procedure, shortened: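 Z'-LYTE FRET biochemical kinase assay run by Invitrogen on selected kinases identified from binding profiling; IC50 from dose-response.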

[11] = target: T2, BCR/ABL p210 fusion protein; experiment: Inhibition of BCR/ABL p210 fusion protein mediated signaling pathways assessed as reduction in CrkL phosphorylation at Y207 in human K562 cells at 0.01 to 3 uM measured after 2 hrs by immunoblotting; format: cell-based
Procedure, shortened: as §2

[12] = tested on: KU812 cell line; experiment: Induction of apoptosis in human KU812 cells assessed as increase in cleaved caspase-3 level at 0.1 to 3 uM by Western blot analysis; format: functional, cell-based
Procedure, shortened: (§3)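 Cells were treated with DMSO or serially diluted compound for the indicated periods. They were washed in ice-cold PBS and lysed in RIPA buffer with protease/phosphatase inhibitors, and protein was quantified by BCA. Lysates were resolved by SDS-PAGE, transferred to PVDF and blocked in 5% milk/TBST. Blots were probed for PARP and caspase-3, with β-actin as loading control, and detected by ECL.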

[13] = tested on: Mast/stem cell growth factor receptor Kit (Homo sapiens), P10721 [D816V]; experiment: Inhibition of Tel-fused c-KIT D816V mutant (unknown origin) expressed in BAF3 cells assessed as growth inhibition measured after 72 hrs by CellTiter-Glo or CCK8 assay; format: cell-based
Chain of Mast/stem cell growth factor receptor Kit (Homo sapiens), P10721 [D816V] (P10721 whole entry D816V, the tested form may be a part): as the sequence (P10721 whole entry N822K, the tested form may be a part) above, with D816V, K822N counted along it
Procedure, shortened: as §1

[14] = tested on: GISTT1; experiment: Induction of apoptosis in human GISTT1 cells assessed as cleavage of PARP at 0.1 to 3 uM by Western blot analysis; format: functional, cell-based
Procedure, shortened: as §3

[15] = target: T2, BCR/ABL p210 fusion protein; experiment: Inhibition of BCR/ABL p210 fusion protein mediated signaling pathways assessed as reduction in ERK phosphorylation at T202/Y204 in human KU812 cells at 0.01 to 3 uM measured after 2 hrs by immunoblotting; format: cell-based
Procedure, shortened: as §2

[16] = target: T1, Mast/stem cell growth factor receptor Kit; experiment: Inhibition of c-KIT mediated signaling pathways assessed as reduction in ERK1/2 phosphorylation at T202/Y204 in human GIST882 cells at 0.03 to 10 uM measured after 2 hrs by immunoblotting; format: cell-based
Procedure, shortened: as §2

[17] = tested on: GISTT1; experiment: Anticancer activity against human GISTT1 cells xenografted in nu/nu mouse assessed as tumor growth inhibition administered daily via oral gavage measured 21 days post compound treatment
[18] = tested on: K562; experiment: Antiproliferative activity against human K562 cells xenografted in nu/nu mouse administered daily via oral gavage measured 28 days post compound treatment by Ki-67 staining based assay; format: functional, cell-based
Procedure, shortened: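 K562 xenograft tumors were taken after daily oral dosing. Tissue was fixed in 10% neutral-buffered formalin, paraffin-embedded and cut into 6-micron sections. […] Detection used DAB with a hematoxylin counterstain.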

T1 sequence (P10721 whole entry): as the sequence (P10721 whole entry N822K, the tested form may be a part) above, with K822N counted along it

## Cc1ccc(NC(=O)c2ccc(CN3CCN(C)CC3)cc2)cc1Nc1nccc(-c2cccnc2)n1 [IMATINIB]
[1]
  inhibition: Active
[2]
  inhibition: Active
[3]
  inhibition: Active

## Cc1ccc(C(=O)N2CCC(Oc3cc(NC(=O)c4ccc(CN5CCN(C)CC5)c(C(F)(F)F)c4)ccc3C)CC2)cn1
[4]
  GI50: 124 nM
[5]
  Activity: 6.51 g
[6]
  Cmax: 223 ng/mL
[7]
  GI50: 2870 nM
[8]
  inhibition: Active
[9]
  inhibition in vivo at 100 mg/kg: 46.5%
[10]
  IC50: 80 nM
[11]
  inhibition: Active
[12]
  Activity: Active
[13]
  GI50: 5060 nM
[14]
  Activity: Active
[15]
  inhibition: Active
[16]
  inhibition: Active
[17]
  TGI: Dose-dependent effect
[18]
  Activity: Dose-dependent effect
